# Laboratory results taken from ChEMBL document CHEMBL1821594, “Synthesis and anticancer evaluation of novel 2-cyclopropylimidazo[2,1-b][1,3,4]-thiadiazole derivatives” (2011).
# What was measured:
# [1] = tested on: KM12; assay: Antitumor activity against human KM12 cells after 48 hrs by SRB assay; assay type: functional; conditions: KM12, 48 h
# Outline: (§1)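 Cells grown in RPMI 1640 with 5% FBS and 2 mM L-glutamine and seeded at 5000–40,000 cells/well according to doubling time. They were preincubated 24 h at 37 °C, 5% CO2, then exposed to DMSO-solubilized compound for 48 h. Adherent cells were fixed with cold TCA (10% final), suspension cells with 16% final. Stained with 0.4% SRB; absorbance at 515 nm. Percent growth calculated against time-zero and control plates.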
# [2] = tested on: SF-539; assay: Antitumor activity against human SF539 cells after 48 hrs by SRB assay; assay type: functional; conditions: SF-539, 48 h; outline: as §1
# [3] = read-out: LC50 (the source's name)
smiles,measurement,setting,value
Clc1ccc(-c2nc3sc(C4CC4)nn3c2Br)cc1,GI50,[1],3.77 µM
same,TGI,[1],> 100 µM
same,CC50,[1]; [3],> 100 µM
same,GI50,[2],6.78 µM
same,TGI,[2],> 100 µM
same,CC50,[2]; [3],> 100 µM
